The source made the active and inactive calls. The rule behind the calls is not given here.
Assays:
[1] = system: Transthyretin (Homo sapiens), P02766 [V50M]; assay: Inhibition of TTR V30M mutant (unknown origin)-mediated amyloid fibril formation expressed in Escherichia coli assessed as amyloid fibril percentage at 0.2 mM after 4 days by thioflavin-T-fluorescence based assay (reference value: 100%); parameters: scale not given: the % may be the effect or the level left
Outline: (§1)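 Acid-driven aggregation: 2 μM E. coli-expressed V30M-TTR in 50 mM sodium acetate pH 4.2 held with compound at room temperature for 4 days. Stopped with 0.2 M Tris-HCl pH 8.0, then thioflavin-T added to 20 μM and fluorescence read at ex 440/em 484 nm. Values are amyloid fibril % relative to no-compound control.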

[2] = system: Transthyretin (Homo sapiens), P02766 [V50M]; assay: Inhibition of ANS binding to TTR V30M mutant (unknown origin) expressed in Escherichia coli assessed as increase in BC50 for ANS binding to TTR at 100 mM in presence of 150 mM Na+ by fluorescence-based assay
[3] = system: Transthyretin (Homo sapiens), P02766 [V50M]; assay: Inhibition of TTR V30M mutant (unknown origin)-mediated amyloid fibril formation expressed in Escherichia coli assessed as amyloid fibril percentage at 10 mM after 4 days by thioflavin-T-fluorescence based assay (reference value: 100%); parameters: scale not given: the % may be the effect or the level left; outline: as §1
[4] = system: Transthyretin (Homo sapiens), P02766 [V50M]; assay: Inhibition of ANS binding to TTR V30M mutant (unknown origin) expressed in Escherichia coli assessed as increase in BC50 for ANS binding to TTR at 10 mM in presence of 150 mM Na+ by fluorescence-based assay
[5] = system: Transthyretin (Homo sapiens), P02766 [V50M]; assay: Stabilization of TTR V30M mutant (unknown origin) expressed in Escherichia coli assessed as formation of TTR tetramer band formation after 4 mins by SDS-PAGE analysis based glutaraldehyde cross-linking assay
[6] = system: Transthyretin (Homo sapiens), P02766 [V50M]; assay: Inhibition of ANS binding to TTR V30M mutant (unknown origin) expressed in Escherichia coli assessed as increase in BC50 for ANS binding to TTR at 10 mM in presence of 150 mM K+ by fluorescence-based assay
[7] = system: Transthyretin (Homo sapiens), P02766 [V50M]; assay: Inhibition of TTR V30M mutant (unknown origin)-mediated amyloid fibril formation expressed in Escherichia coli assessed as amyloid fibril percentage at 0.6 mM after 4 days by thioflavin-T-fluorescence based assay (reference value: 100%); parameters: scale not given: the % may be the effect or the level left; outline: as §1
[8] = system: Transthyretin (Homo sapiens), P02766 [V50M]; assay: Stabilization of TTR V30M mutant (unknown origin) expressed in Escherichia coli assessed as formation of TTR tetramer band formation at 10 mM after 4 mins by SDS-PAGE analysis based glutaraldehyde cross-linking assay
[9] = system: Transthyretin (Homo sapiens), P02766 [V50M]; assay: Potentiation of diflunisal-induced stabilization of TTR V30M mutant (unknown origin) expressed in Escherichia coli assessed as formation of TTR tetramer band formation at 5 mM after 4 mins by SDS-PAGE analysis based glutaraldehyde cross-linking assay relative to diflunisal alone
Outline: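 Glutaraldehyde 4 min at RT, borohydride quench, SDS-PAGE with silver stain, tetramer band quantified. Controls were pH 8.0 Tris buffer (positive) and pH 4.4 buffer without compound (negative).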

[10] = system: Transthyretin (Homo sapiens), P02766 [V50M]; assay: Stabilization of TTR V30M mutant (unknown origin) expressed in Escherichia coli assessed as formation of TTR tetramer band formation at 40 to 100 mM after 4 mins by SDS-PAGE analysis based glutaraldehyde cross-linking assay
[11] = system: Transthyretin (Homo sapiens), P02766 [V50M]; assay: Inhibition of ANS binding to TTR V30M mutant (unknown origin) expressed in Escherichia coli assessed as increase in BC50 for ANS binding to TTR at 100 mM in presence of 150 mM K+ by fluorescence-based assay
[12] = system: Transthyretin (Homo sapiens), P02766 [V50M]; assay: Stabilization of TTR V30M mutant (unknown origin) expressed in Escherichia coli assessed as formation of TTR tetramer band formation at 2 uM after 4 mins by SDS-PAGE analysis based glutaraldehyde cross-linking assay
[13] = system: Transthyretin (Homo sapiens), P02766 [V50M]; assay: Inhibition of TTR V30M mutant (unknown origin)-mediated amyloid fibril formation expressed in Escherichia coli assessed as amyloid fibril percentage at 0.5 uM after 4 days by thioflavin-T-fluorescence based assay (reference value: 100%); parameters: scale not given: the % may be the effect or the level left; outline: as §1
[14] = system: Transthyretin (Homo sapiens), P02766 [V50M]; assay: Inhibition of TTR V30M mutant (unknown origin)-mediated amyloid fibril formation expressed in Escherichia coli assessed as amyloid fibril percentage at 5 uM after 4 days by thioflavin-T-fluorescence based assay (reference value: 100%); parameters: scale not given: the % may be the effect or the level left; outline: as §1
[15] = system: Transthyretin (Homo sapiens), P02766 [V50M]; assay: Inhibition of TTR V30M mutant (unknown origin)-mediated amyloid fibril formation expressed in Escherichia coli assessed as amyloid fibril percentage at 1.5 uM after 4 days by thioflavin-T-fluorescence based assay (reference value: 100%); parameters: scale not given: the % may be the effect or the level left; outline: as §1
[16] = system: Transthyretin (Homo sapiens), P02766 [V50M]; assay: Stabilization of TTR V30M mutant (unknown origin) expressed in Escherichia coli assessed as formation of TTR tetramer band formation at 1 uM after 4 mins by SDS-PAGE analysis based glutaraldehyde cross-linking assay

Row | SMILES | Activity [1] | inhibition [2] | Activity [3] | inhibition [4] | Activity [5] | inhibition [6] | Activity [7] | Activity [10] | inhibition [11] | further results
1 | c1ccc2c(c1)OCCOCCOCCOCCOCCO2 | 100% | Active | 47% | Active | Dose-dependent effect | Active | 96% | – | – | –
2 | O=C(O)c1ccc2c(c1)OCCOCCOCCOCCOCCO2 | 99% | Active | – | Active | Dose-dependent effect | Active | 92% | – | – | Activity [8]: 68%; Activity [9]: Active
3 | O=C(O)c1cc(-c2ccc(F)cc2F)ccc1O | – | – | – | – | – | – | – | – | – | Activity [12]: 52%; Activity [13]: 80%; Activity [14]: 3.1%; Activity [15]: 35%; Activity [16]: 15%

Second part, led by results:

Row | Activity [1] | inhibition [2] | Activity [3] | inhibition [4] | Activity [5] | inhibition [6] | Activity [7] | Activity [10] | inhibition [11] | SMILES | further results
4 | – | Active | – | – | – | – | – | Active | Active | C1COCCOCCOCCO1 | –
5 | 100% | Active | 92% | Active | – | Active | 100% | – | – | C1CCC2OCCOCCOC3CCCCC3OCCOCCOC2C1 (configuration not stated) | –
6 | – | Active | – | – | – | – | – | Active | Active | C1COCCOCCOCCOCCO1 | –

From ChEMBL document CHEMBL4411329, “Crown Ethers as Transthyretin Amyloidogenesis Inhibitors” (J Med Chem, 2019)
